Assay results from ChEMBL document CHEMBL4049460, “Trisubstituted Imidazoles with a Rigidized Hinge Binding Motif Act As Single Digit nM Inhibitors of Clinically Relevant EGFR L858R/T790M and L858R/T790M/C797S Mutants: An Example of Target Hopping” (J Med Chem, 2017).
In brackets after ≈: the same amount, converted by molar mass.

Legend:
[1] = biological target: T1, Epidermal growth factor receptor (Homo sapiens, UniProt P00533); assay: Inhibition of recombinant human GST-tagged wild type EGFR ( 668 to 1210 residues) cytoplasmic domain expressed in baculovirus expression system preincubated for 20 mins followed by addition of [33P]-ATP measured after 2 hrs by filter-binding method
[2] = biological target: T2, Epidermal growth factor receptor (Homo sapiens, UniProt P00533, L858R); assay: Inhibition of recombinant human GST-tagged EGFR L858R mutant cytoplasmic domain expressed in baculovirus expression system preincubated for 20 mins followed by addition of [33P]-ATP measured after 2 hrs by filter-binding method
[3] = biological target: Epidermal growth factor receptor (Homo sapiens, UniProt P00533, T790M/L858R); assay: (§1) Inhibition of recombinant human GST-tagged EGFR L858R/T790M double mutant cytoplasmic domain expressed in baculovirus expression system preincubated for 20 mins followed by addition of [33P]-ATP measured after 2 hrs by filter-binding method
[4] = biological target: Epidermal growth factor receptor (Homo sapiens, UniProt P00533, T790M/C797S/L858R); assay: (§2) Inhibition of recombinant human N-terminally GST-tagged EGFR L858R/T790M/C797S triple mutant expressed in baculovirus in Sf9 insect cells preincubated for 20 mins followed by addition of [33P]-ATP measured after 2 hrs by filter-binding method
[5] = biological target: T3, Epidermal growth factor receptor (Homo sapiens, UniProt P00533, L858R/T790M); assay: as §1
[6] = biological target: Mitogen-activated protein kinase 14 (Homo sapiens, UniProt Q16539); assay: Inhibition of p38alpha MAPK (unknown origin) assessed as decrease in ATF2 phosphorylation at Thr69/71 at 1 uM after 1 hr by ELISA
[7] = biological target: Epidermal growth factor receptor (Homo sapiens, UniProt P00533, C797S/L858R/T790M); assay: as §2
[8] = biological target: T1, Epidermal growth factor receptor; assay: Inhibition of wild-type EGFR (unknown origin)
[9] = biological target: T2, Epidermal growth factor receptor; assay: Inhibition of EGFR L858R mutant (unknown origin)
[10] = biological target: T3, Epidermal growth factor receptor; assay: Inhibition of EGFR L858R/T790M double mutant (unknown origin)
[11] = Solubility of the compound at pH 7.5 by UV-HPLC analysis; type: physicochemical; conditions: buffer
Procedure, shortened: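 Solubility measured in the kinase assay buffer (pH 7.5); concentration determined by HPLC with UV detection.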

[12] = organism: Homo sapiens; assay: Selectivity ratio of IC50 for EGFR L858R/T790M double mutant (unknown origin) to IC50 for wild-type EGFR (unknown origin)
[13] = test system: Epidermal growth factor receptor (Homo sapiens), P00533 [L858R,T790M,C797S]; assay: Potency index, ratio of osimertinib IC50 to compound IC50 for recombinant human N-terminally GST-tagged EGFR L858R/T790M/C797S triple mutant expressed in baculovirus in Sf9 insect cells

Mitogen-activated protein kinase 14, sequence (Q16539 whole entry): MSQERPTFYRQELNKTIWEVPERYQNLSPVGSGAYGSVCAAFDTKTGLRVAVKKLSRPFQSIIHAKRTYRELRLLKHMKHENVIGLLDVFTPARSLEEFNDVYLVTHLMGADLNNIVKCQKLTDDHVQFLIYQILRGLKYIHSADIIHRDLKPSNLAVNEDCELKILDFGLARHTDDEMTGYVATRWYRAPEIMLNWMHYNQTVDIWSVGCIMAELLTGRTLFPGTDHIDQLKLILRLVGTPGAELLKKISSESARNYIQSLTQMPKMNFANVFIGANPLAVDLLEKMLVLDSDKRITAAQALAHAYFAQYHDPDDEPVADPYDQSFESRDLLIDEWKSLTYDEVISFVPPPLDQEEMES

In the case of `C=CC(=O)Nc1cccc(-c2c[nH]c3nccc(-c4[nH]c(CCCO)nc4C4CC4)c23)c1`, the IC50 ([1]; read-out: IC50) is reported as 673 nM, the IC50 ([2]; read-out: IC50) is reported as 258 nM and the IC50 [3] is reported as “Not Active”. For the same compound, the IC50 [4] was “Not Active”.

For `Oc1ccc(-c2nc(-c3ccccc3)c(-c3ccnc4[nH]c(-c5ccccc5)cc34)[nH]2)cc1`, the IC50 ([1]; read-out: IC50) was 13.6 nM, the IC50 ([2]; read-out: IC50) was 11.2 nM and the IC50 [5] was 658 nM. It also gave an IC50 [6] of 1 nM.

In the case of `Oc1cccc(-c2nc(-c3ccc(F)cc3)c(-c3ccnc4[nH]c(-c5ccccc5)cc34)[nH]2)c1`, the IC50 ([1]; read-out: IC50) is reported as 30.4 nM, the IC50 ([2]; read-out: IC50) is reported as 23.6 nM and the IC50 [5] is reported as 706 nM. It also gave an IC50 [7] of 782 nM and an IC50 [6] of 7 nM.

In the case of `CCC(=O)Nc1cccc(-c2c[nH]c3nccc(-c4[nH]c(CCCO)nc4C4CC4)c23)c1`, the IC50 [1] is reported as “Not Active”, the IC50 [2] is reported as “Not Active” and the IC50 [3] is reported as “Not Active”. The IC50 [4] was “Not Active”.

In the case of `OCCCc1nc(-c2ccc(F)cc2)c(-c2ccnc3[nH]c(-c4ccccc4)cc23)[nH]1`, the IC50 [7] is reported as 21.1 nM, the IC50 [8] is reported as less than 0.5 nM and the IC50 [9] is reported as less than 0.5 nM. It also gave an IC50 [10] of 6.47 nM and an IC50 [6] of 2 nM.

Compound `C=CC(=O)Nc1cccc(-c2c[nH]c3nccc(Cl)c23)c1` has an IC50 ([1]; read-out: IC50) of 525 nM, an IC50 ([2]; read-out: IC50) of 459 nM and an IC50 [5] of 67.9 nM.

In the case of `C=CC(=O)Nc1cccc(-c2c[nH]c3nccc(-c4[nH]c(CCCO)nc4C(F)(F)F)c23)c1`, the IC50 ([1]; read-out: IC50) is reported as 680 nM, the IC50 ([2]; read-out: IC50) is reported as 297 nM and the IC50 [5] is reported as 1880 nM. For the same compound, the IC50 [4] was “Not Active”.

In the case of `C=CC(=O)NCc1cccc(-c2cc3cccnc3[nH]2)c1`, the IC50 [1] is reported as “Not Active”, the IC50 [2] is reported as “Not Active” and the IC50 [3] is reported as “Not Active”. For the same compound, the IC50 [4] was “Not Active”.

With `Nc1cccc(-c2cc3c(-c4[nH]c(-c5ccccc5)nc4-c4ccc(F)cc4)ccnc3[nH]2)c1` the IC50 ([1]; read-out: IC50) was 24.1 nM, the IC50 ([2]; read-out: IC50) was 15.4 nM and the IC50 [5] was 651 nM.

With `OCCCCc1nc(-c2ccc(F)cc2)c(-c2ccnc3[nH]c(-c4ccccc4)cc23)[nH]1` the IC50 ([1]; read-out: IC50) was less than 0.3 nM, the IC50 ([2]; read-out: IC50) was less than 0.3 nM and the IC50 [5] was 8.39 nM. The IC50 [7] was 8.4 nM, the solubility [11] was “Insoluble” and the IC50 [6] was 2 nM.

With `Oc1ccc(-c2nc(-c3ccnc4[nH]c(-c5ccccc5)cc34)c(-c3ccc(F)cc3)[nH]2)cc1` the IC50 ([1]; read-out: IC50) was 49.2 nM, the IC50 ([2]; read-out: IC50) was 24.1 nM and the IC50 [5] was 916 nM.

Work on `C=CC(=O)Nc1cccc(-c2c[nH]c3nccc(-c4[nH]c(-c5ccccc5)nc4-c4ccc(F)cc4)c23)c1` yielded an IC50 ([1]; read-out: IC50) of 10.5 nM, an IC50 ([2]; read-out: IC50) of 7.8 nM and an IC50 [5] of 112 nM. The IC50 [4] was “Not Active”.

With `Fc1ccc(-c2nc(-c3ccccc3)[nH]c2-c2ccnc3[nH]ccc23)cc1` the IC50 ([1]; read-out: IC50) was 712 nM, the IC50 ([2]; read-out: IC50) was 631 nM and the IC50 [3] was “Not Active”. For the same compound, the IC50 [4] was “Not Active”.

With `NCc1cccc(-c2nc(-c3ccc(F)cc3)c(-c3ccnc4[nH]c(-c5ccccc5)cc34)[nH]2)c1` the IC50 [7] was 336 nM, the IC50 [8] was less than 0.5 nM and the IC50 [9] was less than 0.5 nM. It also gave an IC50 [10] of 160 nM.

In the case of `CCC(=O)Nc1cccc(-c2c[nH]c3nccc(-c4[nH]c(-c5ccccc5)nc4-c4ccc(F)cc4)c23)c1`, the IC50 [1] is reported as “Not Active”, the IC50 [2] is reported as “Not Active” and the IC50 [3] is reported as “Not Active”. For the same compound, the IC50 [4] was “Not Active”.

`OCCCc1nc(-c2ccc(F)cc2)c(-c2ccnc3[nH]ccc23)[nH]1` gave an IC50 ([1]; read-out: IC50) of 44 nM, an IC50 ([2]; read-out: IC50) of 24.4 nM and an IC50 [5] of 893 nM. It also gave an IC50 [7] of 943 nM, a Ratio IC50 [12] greater than 130 and an IC50 [6] of 12 nM.

Compound `C=CC(=O)NCc1cccc(-c2cc3c(-c4[nH]c(-c5ccccc5)nc4-c4ccc(F)cc4)ccnc3[nH]2)c1` has an IC50 ([1]; read-out: IC50) of 33.2 nM, an IC50 ([2]; read-out: IC50) of 34.2 nM and an IC50 [5] of 683 nM.

`CCC(=O)Nc1cccc(-c2c[nH]c3nccc(-c4[nH]c(CCCO)nc4-c4ccc(F)cc4)c23)c1` gave an IC50 ([1]; read-out: IC50) of 673 nM, an IC50 ([2]; read-out: IC50) of 279 nM and an IC50 [5] of 5900 nM.

`C=CC(=O)Nc1cccc(-c2cc3c(-c4[nH]c(-c5ccccc5)nc4-c4ccc(F)cc4)ccnc3[nH]2)c1` gave an IC50 ([1]; read-out: IC50) of 43.2 nM, an IC50 ([2]; read-out: IC50) of 32.1 nM and an IC50 [5] of 908 nM.

In the case of `C=CC(=O)NCc1cccc(-c2nc(C3CC3)c(-c3ccnc4[nH]c(-c5ccccc5)cc34)[nH]2)c1`, the IC50 ([1]; read-out: IC50) is reported as 4050 nM, the IC50 ([2]; read-out: IC50) is reported as 3920 nM and the IC50 [5] is reported as 11300 nM.

With `C=CC(=O)NCc1cccc(-c2nc(-c3ccc(F)cc3)c(-c3ccnc4[nH]c(-c5ccccc5)cc34)[nH]2)c1` the IC50 ([1]; read-out: IC50) was 17.6 nM, the IC50 ([2]; read-out: IC50) was 13 nM and the IC50 [5] was 263 nM.

Work on `Oc1ccc(-c2nc(-c3ccco3)c(-c3ccnc4[nH]c(-c5ccccc5)cc34)[nH]2)cc1` yielded an IC50 ([1]; read-out: IC50) of 1790 nM, an IC50 ([2]; read-out: IC50) of 1300 nM and an IC50 [5] of 3310 nM. The IC50 [6] was 288 nM.

Work on `OCCc1nc(-c2ccc(F)cc2)c(-c2ccnc3[nH]c(-c4ccccc4)cc23)[nH]1` yielded an IC50 ([1]; read-out: IC50) of less than 0.3 nM, an IC50 ([2]; read-out: IC50) of less than 0.3 nM and an IC50 [5] of 12.5 nM. It also gave an IC50 [7] of 7.64 nM, a Ratio IC50 [13] of 35 and a solubility ([11]; read-out: solubility) of 7 µg/mL (≈ 17.6 µM). For the same compound, the IC50 [6] was 4 nM.

`CCC(=O)Nc1cccc(-c2cc3c(-c4[nH]c(-c5ccccc5)nc4-c4ccc(F)cc4)ccnc3[nH]2)c1` gave an IC50 ([1]; read-out: IC50) of 27.2 nM, an IC50 ([2]; read-out: IC50) of 18.7 nM and an IC50 [5] of 987 nM.

`Fc1ccc(-c2[nH]c(-c3ccccc3)nc2-c2ccnc3[nH]c(-c4ccccc4)cc23)cc1` showed an IC50 ([1]; read-out: IC50) of 215 nM, an IC50 ([2]; read-out: IC50) of 102 nM and an IC50 [5] of 1450 nM. For the same compound, the IC50 [7] was 1430 nM.
